# Measurements: ChEMBL document CHEMBL4152363, “Andrographolide derivative as STAT3 inhibitor that protects acute liver damage in mice” (Bioorg Med Chem, 2018)
# Active and inactive are the calls of the source. The rule behind the calls is not given here.
# Legend:
# [1] = system: AD293; experiment: (§1) Cytotoxicity against human AD293 cells; type: cell-based; conditions: ad293
# Method in brief: (§2)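 AD-293 or HeLa cells grown in high-glucose DMEM with 10% FBS and 1% penicillin-streptomycin; compound exposure 24 h; cytotoxicity reported as CC10.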
# [2] = target: T1, Signal transducer and activator of transcription 3 (Homo sapiens, UniProt P40763); experiment: Inhibition of […] activation in human HeLa cells incubated […] for 16 hrs followed by compound addition measured after 4 hrs by luciferase reporter gene assay; type: cell-based
# Method in brief: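 NF-κB pathway in AD-293 or HeLa cells stimulated with 50 ng/mL TNF-α; compound treatment 4 h; luciferase activity read from cell extracts; EC50 derived.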
# [3] = target: T1, Signal transducer and activator of transcription 3; experiment: Inhibition of […] activation in human AD293 cells incubated […] for 16 hrs followed by compound addition measured after 4 hrs by luciferase reporter gene assay; type: cell-based
# [4] = target: T1, Signal transducer and activator of transcription 3; experiment: Inhibition of IFNgamma-stimulated STAT3 phosphorylation at Tyr705 residues in human AD293 cell lysates incubated with IFNgamma followed by compound addition at 10 uM by Western blot analysis
# Method in brief: (§3)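 AD-293 cells treated with 1 μg/mL IFN-γ alone or with compounds at 10 μM; phospho- and total STAT1 and STAT3 assessed by western blot; representative of at least three independent experiments.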
# [5] = system: HeLa; experiment: Cytotoxicity against human HeLa cells; type: cell-based; method in brief: as §2
# [6] = target: T1, Signal transducer and activator of transcription 3; experiment: Inhibition of IFNgamma-stimulated STAT3 activation in human AD293 cells incubated with IFNgamma for 16 hrs followed by compound addition measured after 24 hrs by luciferase reporter gene assay; type: cell-based
# Method in brief: (§4)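 AD-293 or HeLa cells in DMEM/10% FBS stimulated with 20 pg/mL IFN-γ; compound treatment 24 h; luciferase activity measured in cell extracts; EC50 derived.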
# [7] = target: T1, Signal transducer and activator of transcription 3; experiment: Inhibition of IL-6 stimulated STAT3 activation in human AD293 cells incubated with IL-6 for 16 hrs followed by compound addition measured after 6 hrs by luciferase reporter gene assay; type: cell-based
# Method in brief: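 AD-293 cells stimulated with 2.5 μg/mL IL-6; compound treatment 6 h; luciferase activity read from cell extracts; EC50 derived.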
# [8] = target: T2, Signal transducer and activator of transcription 1-alpha/beta (Homo sapiens) (UniProt P42224); experiment: Inhibition of IFNgamma-stimulated STAT1 phosphorylation at Tyr701 residues in human AD293 cell lysates incubated with IFNgamma followed by compound addition at 10 uM by Western blot analysis; method in brief: as §3
# T2 sequence (whole entry): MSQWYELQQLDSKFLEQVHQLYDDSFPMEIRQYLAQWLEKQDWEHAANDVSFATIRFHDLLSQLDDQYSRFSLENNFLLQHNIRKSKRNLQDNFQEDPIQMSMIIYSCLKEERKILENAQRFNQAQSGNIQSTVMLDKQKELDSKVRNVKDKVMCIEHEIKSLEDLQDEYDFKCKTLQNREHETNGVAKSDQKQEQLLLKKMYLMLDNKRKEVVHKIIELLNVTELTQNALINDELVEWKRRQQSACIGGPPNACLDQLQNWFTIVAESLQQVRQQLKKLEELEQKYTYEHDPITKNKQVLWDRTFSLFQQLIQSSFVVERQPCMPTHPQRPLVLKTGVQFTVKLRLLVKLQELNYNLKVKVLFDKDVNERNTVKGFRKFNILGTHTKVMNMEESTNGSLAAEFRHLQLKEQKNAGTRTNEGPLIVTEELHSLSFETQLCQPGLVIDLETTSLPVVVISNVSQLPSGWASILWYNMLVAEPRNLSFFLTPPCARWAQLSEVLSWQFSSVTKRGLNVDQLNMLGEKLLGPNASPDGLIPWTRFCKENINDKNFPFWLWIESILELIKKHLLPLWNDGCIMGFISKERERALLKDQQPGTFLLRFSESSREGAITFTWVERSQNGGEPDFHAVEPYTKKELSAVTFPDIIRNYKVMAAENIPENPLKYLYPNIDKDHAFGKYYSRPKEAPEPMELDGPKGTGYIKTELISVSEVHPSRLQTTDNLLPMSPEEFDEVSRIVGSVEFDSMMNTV
# [9] = target: T1, Signal transducer and activator of transcription 3; experiment: Inhibition of IFNgamma-stimulated STAT3 activation in human HeLa cells incubated with IFNgamma for 16 hrs followed by compound addition measured after 24 hrs by luciferase reporter gene assay; type: cell-based; method in brief: as §4
# [10] = as §1; type: cell-based; conditions: AD293 cells; method in brief: as §2
# [11] = target: T1, Signal transducer and activator of transcription 3; experiment: Inhibition of IFNgamma-stimulated GFP/FLAG-tagged STAT3 dimerization in human AD293 cells incubated for 6 hrs by Western blot analysis; type: cell-based
# Method in brief: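 AD-293 cells co-transfected 48 h with GFP- and FLAG-tagged STAT3 plasmids, then IFN-γ with or without compound for 6 h; 100 μg lysate (RIPA) immunoprecipitated with anti-FLAG and protein G beads; blots probed for GFP and FLAG, chemiluminescent detection.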
# T1 sequence (P40763 whole entry): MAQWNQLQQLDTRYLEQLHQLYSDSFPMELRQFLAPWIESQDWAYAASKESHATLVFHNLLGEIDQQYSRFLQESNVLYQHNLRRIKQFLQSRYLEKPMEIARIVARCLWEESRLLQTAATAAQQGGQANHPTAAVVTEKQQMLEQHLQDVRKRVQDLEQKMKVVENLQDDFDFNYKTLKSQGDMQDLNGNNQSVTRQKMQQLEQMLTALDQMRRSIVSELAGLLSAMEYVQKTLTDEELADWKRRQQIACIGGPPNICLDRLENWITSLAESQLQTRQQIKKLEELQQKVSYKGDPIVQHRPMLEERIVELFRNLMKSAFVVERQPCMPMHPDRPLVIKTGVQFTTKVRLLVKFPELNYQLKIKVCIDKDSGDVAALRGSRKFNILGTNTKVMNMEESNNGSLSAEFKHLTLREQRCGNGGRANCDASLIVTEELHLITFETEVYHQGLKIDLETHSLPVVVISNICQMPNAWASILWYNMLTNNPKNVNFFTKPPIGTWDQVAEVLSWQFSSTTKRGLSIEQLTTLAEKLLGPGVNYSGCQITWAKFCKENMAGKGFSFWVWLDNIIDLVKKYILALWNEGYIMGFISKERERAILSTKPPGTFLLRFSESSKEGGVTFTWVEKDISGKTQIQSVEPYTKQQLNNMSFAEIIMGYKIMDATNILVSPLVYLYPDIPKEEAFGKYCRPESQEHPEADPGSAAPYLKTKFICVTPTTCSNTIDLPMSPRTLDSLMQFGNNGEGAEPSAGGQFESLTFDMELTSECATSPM
Structure (SMILES),EC50 [2] [µM],EC50 [3] [µM],inhibition [4],EC50 [6] [µM],EC50 [7] [µM],inhibition [8],EC50 [9] [µM],IC50 [11] [µM],CC10 [1] [µM],CC10 [5] [µM],CC50 [10] [µM]
CC(=O)OC[C@]1(C)C(=O)CC[C@@]2(C)[C@H](C/C=C3/C(=O)OC[C@H]3O[Si](C)(C)C(C)(C)C)[C@]3(CC[C@@H]21)CO3,> 10,> 10,Active,5.38,> 10,,8.34,,> 10,> 10,
C=C1CC[C@@H]2[C@](C)(CO)[C@H](O)CC[C@@]2(C)[C@@H]1C/C=C1/C(=O)OC[C@H]1O[Si](C)(C)C(C)(C)C,> 10,> 10,inactive,5.68,10.6,inactive,6.57,,> 10,> 10,
CC(C)(C)[Si](C)(C)O[C@@H]1CC[C@]2(C)[C@H](CC[C@@]3(CO3)[C@H]2C/C=C2/C(=O)OC[C@H]2O)[C@]1(C)CO,> 10,> 10,inactive,5.39,4.16,inactive,6.15,,> 10,> 10,
CC(C)(C)[Si](C)(C)O[C@@H]1CC[C@]2(C)[C@H](CC[C@]3(CO3)[C@H]2C/C=C2/C(=O)OC[C@H]2O)[C@]1(C)CO,> 10,> 10,inactive,5.38,> 10,inactive,8.34,,> 10,> 10,
Cc1ccc(S(=O)(=O)OCC(=O)Nc2ccc(C(=O)O)cc2)cc1,,,,,,,,86,,,
CC(C)(C)[Si](C)(C)OC[C@]1(C)C(=O)CC[C@@]2(C)[C@H](C/C=C3/C(=O)OC[C@H]3O)[C@]3(CC[C@@H]21)CO3,> 10,> 10,,> 10,> 10,,> 10,,,> 10,8.31

# Further lines, with some results ahead:
EC50 [2] [µM],EC50 [3] [µM],inhibition [4],EC50 [6] [µM],EC50 [7] [µM],inhibition [8],EC50 [9] [µM],IC50 [11] [µM],Structure (SMILES),CC10 [1] [µM],CC10 [5] [µM],CC50 [10] [µM]
> 10,> 10,inactive,5.05,> 10,inactive,5.8,,C=C1CC[C@@H]2[C@](C)(CO[Si](C)(C)C(C)(C)C)[C@H](OC(C)=O)CC[C@@]2(C)[C@@H]1C/C=C1/C(=O)OC[C@H]1OC(C)=O,> 10,> 10,
4.57,7.52,,1.97,0.99,,4.43,,C=C1CC[C@H]2[C@@](C)(CCC(=O)[C@@]2(C)CO[Si](C)(C)C(C)(C)C)[C@@H]1C/C=C1/C(=O)OC[C@H]1OC(C)=O,,> 10,7.35
9.67,9.49,,5.11,3.11,,9.45,,CC(=O)O[C@@H]1COC(=O)/C1=C/C[C@@H]1[C@]2(CC[C@@H]3[C@](C)(CO)[C@H](O)CC[C@]31C)CO2,,> 10,10.9
